TRPC6 activator = mouse TRPC6 channel activators, primary screen, cell-based, HEK293, membrane potential dye. Short transient receptor potential channel 6 (Mus musculus), Q61143. HEK293-TRPC6 membrane potential dye fluorescence; active compounds read high. B-score at 10 µM. 310,000 tested, 0.13% active. AID 2550, 2010;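 active = B-score of the integrated fluorescence ratio above library mean plus 3 SD, and starting fluorescence ratio within library mean plus 5 SD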;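 note: higher score means more depolarization so channel activation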
Target sequence (Q61143 whole entry, looked up): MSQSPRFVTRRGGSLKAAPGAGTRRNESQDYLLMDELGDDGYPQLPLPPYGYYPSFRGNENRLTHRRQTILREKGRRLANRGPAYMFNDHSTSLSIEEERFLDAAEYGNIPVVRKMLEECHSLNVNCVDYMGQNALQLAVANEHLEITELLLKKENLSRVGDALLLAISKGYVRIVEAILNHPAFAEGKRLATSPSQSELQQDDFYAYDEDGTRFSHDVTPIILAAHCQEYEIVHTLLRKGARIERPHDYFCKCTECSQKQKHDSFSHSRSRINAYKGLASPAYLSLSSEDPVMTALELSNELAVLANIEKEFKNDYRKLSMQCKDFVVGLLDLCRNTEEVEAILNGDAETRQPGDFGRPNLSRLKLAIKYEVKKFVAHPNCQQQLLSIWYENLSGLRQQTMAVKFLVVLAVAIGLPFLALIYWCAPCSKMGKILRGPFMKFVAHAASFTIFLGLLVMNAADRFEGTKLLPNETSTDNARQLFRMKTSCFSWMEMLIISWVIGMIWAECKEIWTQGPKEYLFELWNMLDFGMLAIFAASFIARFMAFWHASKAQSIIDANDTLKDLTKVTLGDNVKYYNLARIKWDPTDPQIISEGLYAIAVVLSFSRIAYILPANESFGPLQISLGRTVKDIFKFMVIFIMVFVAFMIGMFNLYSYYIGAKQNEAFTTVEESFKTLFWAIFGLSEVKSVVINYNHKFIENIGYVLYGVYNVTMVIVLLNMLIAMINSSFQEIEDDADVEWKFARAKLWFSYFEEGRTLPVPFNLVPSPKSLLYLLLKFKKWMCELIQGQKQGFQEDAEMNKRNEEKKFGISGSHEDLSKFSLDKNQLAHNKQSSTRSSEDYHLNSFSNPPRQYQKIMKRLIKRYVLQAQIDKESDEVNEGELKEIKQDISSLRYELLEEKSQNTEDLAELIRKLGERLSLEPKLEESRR
TRPC4 act = activators of mouse TRPC4 channel, primary screen, Fluo4 calcium, HEK293 TRPC4beta/mu-opioid cells. Fluo4 calcium fluorescence; active compounds read high. B-score at 10 µM. 310,000 tested, 0.49% active. Short transient receptor potential channel 4 (Mus musculus), Q9QUQ5;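 active = B-score above 5 SD of library B-scores, and initial fluorescence ratio not above library mean plus 5 SD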;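 note: positive B-score marks a calcium rise read as TRPC4 activation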
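System: HEK293 cells stably co-expressing mouse TRPC4beta and mu-opioid receptor; Schedule: Fluo4 dye loading 45 min at room temperature, 110 s recording; Detection: Fluo4 fluorescence, kinetic; Evaluation: B-scored integrated calcium fluorescence ratio; Controls: buffer (low) and maximal DAMGO (high).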
TRPC4 inh = inhibitors of mouse TRPC4 channel, primary screen, Fluo4 calcium, HEK293 TRPC4beta/mu-opioid cells. Short transient receptor potential channel 4 (Mus musculus), Q9QUQ5. DAMGO-evoked Fluo4 calcium flux; active compounds read low. B-score at 10 µM. 300,000 tested, 0.39% active;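 active = B-score over 3 SD under the library average, no early fluorescence shift, positive overall ratio signal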
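Material: HEK293 cells with stable TRPC4beta plus mu-opioid receptor expression; probe or stimulus: DAMGO in two steps, submaximal then maximal; technique: Fluo4 calcium fluorescence by kinetic imaging, 5 s 1 Hz baseline; measure: integrated fluorescence ratio relative to baseline, converted to per-well B score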
TRPC4 PAM = positive allosteric modulators of TRPC4, primary screen, cell-based, mouse TRPC4beta, HEK293 mu-opioid, Fluo-4 calcium; B-score at 10 µM; DAMGO EC20, Fluo-4 Ca2+ flux; active compounds read high; 310,000 tested, 0.42% active;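 active = B-score of calcium response area above 5 SD of library B-scores, with initial fluorescence ratio within 5 SD of library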
TRPC6 inh = mouse TRPC6 channel inhibitors, primary screen, cell-based, HEK293, membrane potential dye; Short transient receptor potential channel 6 (Mus musculus), Q61143; ACh-evoked depolarization; active compounds read low; B-score at 10 µM; 310,000 tested, 1.1% active;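 active = B-score under library mean minus 3 SD, initial fluorescence not abnormally high, positive integrated signal ratio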;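 note: B-score derived from integrated fluorescence ratio over the kinetic read; more negative B-score means stronger inhibition of depolarization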
Of the large screens only hits and unclear results are named; the others gave an inactive call; ! = a repeat was not active. Rows were chosen to be rich in hits. Some 2.3% of all compounds tested hit in one or more screens of this group.

CCOc1cc(CNCCc2c[nH]c3ccccc23)cc(Cl)c1OCC	TRPC4 act 46
COc1nc2ccccc2c(=O)n1-c1ccc(Cl)cc1	TRPC4 PAM 11
CCN(CC)CC(=O)Nc1ccc(Cl)cc1C(=O)c1ccccc1	TRPC4 inh -6
COc1ccc(C2NCCc3[nH]cnc32)cc1 (stereo not given)	TRPC4 act 175
Cc1ccc(-n2cc(CNC(C)Cc3cnccn3)c(-c3cccc(C)c3)n2)cc1 (stereo not given)	TRPC4 act 143
CN(C)C=C1C(=O)N(C2CCCCC2)C(=O)N(C2CCCCC2)C1=O	TRPC4 act 95
CCOC(=O)C(O)(c1ccc(NC(=S)NC(=O)c2ccc(Cl)cc2Cl)cc1)C(F)(F)F (stereo not given)	TRPC4 PAM 13
COc1ccc(-n2c(CNCCc3ccc(C)cc3)nc3ccccc3c2=O)cc1	TRPC4 act 134
CCN1CCN(Cc2cc(Br)ccc2O)CC1	TRPC4 PAM 23
O=P(Nc1ccccc1)(Nc1ccccc1)Oc1ccc(Cl)cc1	TRPC4 PAM 10
Cc1ccsc1C(=O)C1CCCN(CCO)C1 (stereo not given)	none
CN1C2CCC1CC(OC(=O)c1cc(Cl)cc(Cl)c1)C2 (stereo not given)	TRPC4 PAM 13
C#CCN1C(=O)C2(C(C#N)=C(N)OC(C)=C2C(=O)OCc2ccccc2)c2ccccc21 (stereo not given)	TRPC4 PAM 29
CNCCc1nc(N)n[nH]1	TRPC4 act 101
O=C(COc1ccc(Cl)cc1Cl)N1CCN(C/C=C/c2ccccc2)CC1	TRPC4 PAM 13
O=[N+]([O-])c1ccc(N2CCNCC2)c2ncccc12	TRPC4 act 69, TRPC4 PAM 24, TRPC6 inh -5.55
Oc1cc2c(cc1CN1CCN(c3ccccc3F)CC1)OCO2	none
CCC(COC(=O)c1cc(OC)c(OC)c(OC)c1)(c1ccccc1)N(C)C (stereo not given)	TRPC4 act 54!
NC(=O)c1cn(C2OC(CO)C(O)C2O)c2ncnc(N)c12 (stereo not given)	none
C=C(C=O)C[C@@H]1C[C@H](O)C2OC3C[C@]4(C)OC5/C=C\CC6OC7C(CC=CCC6OC5CCCC4OC3CC2O1)OC1CC2OC3CC(=O)OC3C[C@@H](C)C[C@@]2(C)OC1C[C@@H]7C (stereo not given in full)	none
CC(Cc1ccccc1)NCC(=O)Nc1cc(N(C)C)nc2ccccc12 (stereo not given)	TRPC4 inh -6
CN1CCN(c2ccc([N+](=O)[O-])c3cccnc23)CC1	TRPC4 act 64, TRPC4 PAM 18
O=C1C2CCCN2C(c2ccncc2)N1c1ccc(Cl)c(Cl)c1 (stereo not given)	TRPC4 PAM 11
CN1CCN(c2ccc([N+](=O)[O-])c(Sc3nncn3C)c2)CC1	none
COc1ccc(CCN)cc1O	TRPC4 act 43
O=C(CCCN1CCC2(CC1)C(=O)NCN2c1ccccc1)c1ccc(F)cc1	TRPC4 act 158
COc1ccccc1CC(=O)N1CCN(CCc2ccccc2)CC1	TRPC4 act 119
Cc1ccc(Cl)cc1N1CCN(CCN)CC1	TRPC4 act 155
CC1(C)CC(N(CCc2ccccc2)Cc2ccccc2)CCO1 (stereo not given)	TRPC4 inh -6
O=C(c1cc([N+](=O)[O-])ccc1N1CCNCC1)N1CCOCC1	none
CC(=O)N1CC(=O)Nc2ccc(C)cc2C1c1ccccc1 (stereo not given)	none
CC(=O)O[C@]1(c2ccccc2)CCN(C)[C@H]2CCCC[C@@H]21	none
O=C(CCc1nnc2ccc(NCc3ccccc3Cl)nn12)N1CCC2(CC1)OCCO2	none
Clc1cccc(CNCCc2c[nH]c3ccccc23)c1	none
COC(=O)C1=C(c2cc3ccccc3o2)C[C@@H]2CC[C@H]1N2C(=O)NC(C)C	none
COc1cccc(O)c1CN1CCCC(C(=O)c2sccc2C)C1 (stereo not given)	TRPC4 inh -9
CSc1ncc(Cl)c(C(=O)O)n1	none
COc1ccc(C(CNC(=O)Cc2ccc(Cl)c(Cl)c2)N2CCCCC2)cc1 (stereo not given)	none
Cc1ccc(-n2c(C)cc(/C=C3/C(=O)NC(=O)N(Cc4ccco4)C3=O)c2C)cc1	none
CC1CN=C(NCc2ccccc2)S1 (stereo not given)	none
COc1ccc(-c2nn(CCC#N)cc2C(=O)Nc2cccc([N+](=O)[O-])c2)cc1OC	none
Cc1ccc(-c2nc(N(C)C3CCN(C)CC3)c3ccccc3n2)cc1	TRPC4 PAM 24
Fc1ccc(CNCCc2c[nH]c3ccccc23)cc1	none
CC(C)CC(NC(=O)C1CCCCC1)C(=O)N1CCC2(CC1)OCCO2 (stereo not given)	none
CC(C)C(=O)NC(Oc1ccccc1Cl)C(Cl)(Cl)Cl (stereo not given)	none
COc1ccc(Br)cc1CN1CCN(C(=O)Cc2ccccc2)CC1	TRPC4 inh -6
Cc1nn(C)cc1/C=C1/CC2C3CC=C4CC(O)CCC4(C)C3CCC2(C)C1=O (stereo not given)	TRPC4 PAM 10
Fc1cccc(C2NCCc3[nH]cnc32)c1 (stereo not given)	TRPC4 act 162
CCOc1cc(CNCCc2c[nH]c3ccccc23)cc(Cl)c1OC	TRPC4 act 159
O=[N+]([O-])c1ccc(N2CCCC2)c(F)c1Br	none
CN1CCN(c2c(N)c(=O)oc3ccccc23)CC1	TRPC4 PAM 10
CCN(CC)c1ccc(N=Cc2c(O)n(Cc3ccco3)c(=O)[nH]c2=O)cc1	none
Cc1c(CCN)ccc2c1[nH]c1ccccc12	TRPC4 PAM 19
c1ccc2c(CCNC3CCCCC3)c[nH]c2c1	none
CSc1ccccc1C(=O)C1CCCN(Cc2ccn[nH]2)C1 (stereo not given)	none
CC1(C)CC(CCNCc2ccc3c(c2)OCO3)(Cc2ccccc2)CCO1 (stereo not given)	TRPC4 act 60
CCc1ccc(CN2CCN(Cc3cc(Br)ccc3O)CC2)cc1	none
COc1ccccc1N1CCNCC1	none
CN(C)CCc1nn[nH]n1	none (no result: TRPC4 inh)
CSc1ccc(CN2CCN(C(=O)COc3cccc(C)c3)CC2)cc1	none
